Assay results reported in ChEMBL document CHEMBL4513216, “Probing the Open Global Health Chemical Diversity Library for Multistage-Active Starting Points for Next-Generation Antimalarials” (ACS Infect Dis, 2020).

test: Toxicity liver stage against HepG2, at 10uM; type: cell-based; parameters: test concentration 10 uM, cell line HepG2-A16-CD81EGFP; details: human, HepG2-A16-CD81EGFP cells; read-out: INHIBITION
Method in brief: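 Uninfected HepG2-A16-CD81EGFP cells, 3 × 10^3 per well, 1536-well, plated on prespotted compound at 10 μM final, parasite-free screening media added to match infected plates; puromycin 10 μM positive, DMSO 0.5% negative; run in parallel with 48 h PbLuc assay at 37 °C, 5% CO2; viability by CellTiter-Glo luminescence, normalized to controls.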

Row | Structure (SMILES) | cytotoxicity at 10 µM [%]
1 | CS(=O)(=O)N1CC2(CCN(CC3CCCCC3)CC2)Cc2ccccc21 | 6.25
2 | CC(C)COc1cncc(N2CCCN(c3ncccn3)CC2)n1 | -2.38
3 | CO[C@@H]1CCN(Cc2ccc(C)o2)[C@H]1Cc1ccccc1 | -3.15
4 | CC(NCC(=O)Nc1ccc(N2CCCCCC2)cc1)c1cccs1 (stereo not given) | 1.8
5 | CCN(CCNCc1ccc(C#N)cc1)C1CC1 | -6.54
6 | CCc1cnc(N2CCc3cc(C(=O)NC)c(N(C)C)nc3CC2)nc1 | -125
7 | Cc1ccccc1C1(C(=O)N2CCOC(C)C2)CCOCC1 (stereo not given) | 5.33
8 | Cc1noc(C)c1NC(=O)CCn1cc(Br)ccc1=O | 7.07
9 | O=C(NCCc1cscn1)c1coc(CN2CCOCC2)c1 | -3.7
10 | O=c1ccc2c(n1CC1CCOCC1)CCN(Cc1ccoc1)CC2 | -128
11 | COCCn1ccc2c(C(=O)NC3CN4CCC3CC4)cccc21 (stereo not given) | -51.6
12 | CC1CCN(S(=O)(=O)NCc2ccccc2Cn2cncn2)CC1 | -2.72
13 | Cn1cc(C(=O)N[C@@H]2CN(Cc3cccs3)[C@@H]3CCCO[C@@H]32)cn1 | -13.4
14 | COc1ccc(CN2CCO[C@H]3CN(C(=O)C4CC4)CC[C@H]3C2=O)cc1 | -147
15 | CSc1c[nH]nc1NS(=O)(=O)c1cc(F)ccc1C | 6.98
16 | CC(C)c1noc(CCCC(=O)N2CCN(C)CC2c2ccccc2)n1 (stereo not given) | -2.89
17 | O=C(c1cccnc1SCc1ccccc1)N1CC[C@@H](O)C1 | -2.04
18 | O=C(c1ccc2[nH]nnc2c1)N1C[C@H](O)[C@]2(CCCO2)C1 | 3.42
19 | O=c1[nH]cnc2c1CCN(S(=O)(=O)c1cccc(OC(F)(F)F)c1)C2 | -2.87
20 | CCC1CN(C(=O)COc2ccc(C(=O)NC3CC3)cc2)CCO1 (stereo not given) | -4.39
21 | Cc1cnc(N2CCC3(CCC(C(=O)NC(C)C)OC3)CC2)nc1 (stereo not given) | 0.903
22 | COc1cc(C(=O)N2Cc3cnc(C(C)(C)C)nc3C2)ccn1 | 2.03
23 | CCC1=N[C@@]2(CC[C@@H]3CN(Cc4ccc(Cl)cc4)C[C@@H]32)C(=O)N1C | 1.98
24 | CCN1Cc2cc(F)ccc2N(C(=O)C2CCC2)CCC1=O | -41.2
25 | N#Cc1ccc(C(=O)N2CC[C@H]3[C@@H]2CCC(=O)N3c2ccccc2)cc1 | 3.99
26 | O=C1C(Sc2nc(=O)ccn2C2CC2)CCN1c1ccccc1F (stereo not given) | 1.73
27 | Cc1ccc(CN(C)C(C(=O)O)c2ccc3c(c2)OCO3)o1 (stereo not given) | 6.35
28 | COCc1cccc(CNCc2c(C)nn(C)c2N(C)C)c1 | 1.08

Row | Structure (SMILES) | cytotoxicity at 10 µM [%]
29 | O=C(Nc1ccnc(OC2CCOC2)c1)C1CCC1 (stereo not given) | 5.76
30 | CS(=O)(=O)NCc1cncc2c1CCN(C(=O)c1ccccn1)C2 | 0.734
31 | O=C(c1ccc(N2CCCC2)nc1)N1CCCC(c2nccs2)C1 (stereo not given) | 15.4
32 | COc1ccc(C2CCCCCN2Cc2nnc(C)o2)cc1 (stereo not given) | -7.12
33 | CC(=O)c1ccc(-n2c(C)cn(CCS(C)(=O)=O)c2=O)cc1 | 11.5
34 | Cc1ccc(N2CC[C@@H]3O[C@@H](COCc4cccnc4)CC[C@@H]32)nn1 | 8.37
35 | O=C(O)c1cc(S(=O)(=O)Nc2cc(Cl)ccc2F)cc2c1OCCO2 | -18.7
36 | CCNc1ccnc(NC2CCN(C(=O)c3ccc(C)cc3)CC2)n1 | 5.09
37 | c1ccc(CN2CCN(Cc3cnc(C4CCCCO4)nc3)CC2)cc1 (stereo not given) | -1.71
38 | O=C1C(NCc2nnc3n2CCCC3)CCN1c1ccccc1Cl (stereo not given) | -7.42
39 | NC(=O)N1CCCN(C(=O)Nc2cc(-n3cccc3)ccc2F)CC1 | -2.09
40 | OCC1(NCc2cnc(-c3ccsc3)s2)CCOCC1 | -3.1
41 | O=C(NCCNCC1CNc2ccnn2C1)c1ccc(F)cc1 (stereo not given) | -8.75
42 | Cn1nccc1-c1nnn2c1COC(CNCc1nccs1)C2 (stereo not given) | -1.07
43 | NC(=O)[C@@H]1Cc2ccccc2CN1S(=O)(=O)N1CCCCC1 | 3.33
44 | CC(C)N1CCC(C(=O)N(C)C(C)c2ccon2)CC1 (stereo not given) | 5.16
45 | O=S(=O)(c1ccc(F)cc1)N1CCOC[C@H](Oc2cnccn2)C1 | 5.88
46 | O=C(CN1CCCC1Cn1cncn1)NCCOc1ccc(F)cc1 (stereo not given) | -3.56
47 | CCC(C)N(Cc1ccc(C)cc1)Cc1c[nH]c(C)n1 (stereo not given) | 7.87
48 | CC(C)NC(=O)Nc1ccc(CNCc2cccc(C#N)c2)cc1 | -7.15
49 | CN(C)c1cc(CNC(=O)Nc2nnc(C3CC3)s2)ccn1 | -10.8
50 | CCOc1cc(CN(C)Cc2ccccc2)ccc1OC(F)F | -14.7
51 | CNc1cccc(CC2COCCN(C(=O)c3cnn(C)c3)C2)n1 (stereo not given) | 2.64
52 | CCN1CC(C(=O)N2CC(Oc3ccccc3Cl)C2)CCC1=O (stereo not given) | -8.62
53 | CCc1nc(N)nc(N2CCCC3(CCN(C)CC3)CC2)c1C | -179
54 | O=C(CCCc1ccccn1)N1CCCC1c1noc(C2CC2)n1 (stereo not given) | -4.47
55 | CCCc1nnc(NC(=O)NC(CCO)c2cccs2)s1 (stereo not given) | -7.38
